CSN inh = inhibitors of CSN-mediated cullin deneddylation, primary screen, biochemical, fluorescence polarization, uHTS. Purified CSN, SCF-Nedd8-OG deneddylation. inhibition, % at 12.5 µM. actives 0.38% (n = 360,000). AID 651999, 2013;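 active means pattern-corrected inhibition above about 35%, with an unprinted fluorescence ratio check between 0.5 and 1.5, limit read from the data, passing the limit was not always enough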
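assay system = purified human Csn5 enzyme expressed in HEK293T cells | amount = 0.24 nM enzyme | buffer or medium = Tris/NaCl/DTT buffer, pH 7.5 | reagent = 10 nM SCFSkp2-Nedd8OG | compound = one concentration, 12.5 µM, 0.25% DMSO | times = 90 min reaction at room temperature | signal = FP | read-out basis = % inhibition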
TPT1 inhibitor = Candida albicans TPT1 enzyme inhibitors, primary screen, biochemical, fluorescence polarization; inhibition, % at 5 µM; AID 1962, 2009; actives 0.81% (n = 300,000); recombinant caTPT1, FP RNA substrate dephosphorylation; tRNA 2'-phosphotransferase TPT1 (Candida albicans SC5314);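 active means inhibition above the mean of all tested compounds plus 3 SD, set per screening campaign, cut at about 24% in these data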
HNF4A DNA FP = change in binding of human HNF4A to DNA, primary screen, biochemical, fluorescence polarization, FITC-DNA | Hepatocyte nuclear factor 4-alpha (Homo sapiens), P41235 | 1 h | activity change, % at 10 µM | actives 0.3% (n = 360,000) | AID 1224865, 2016; in the data active means activity change above about 30%, passing the limit was not always enough
Target sequence (P41235 whole entry, looked up): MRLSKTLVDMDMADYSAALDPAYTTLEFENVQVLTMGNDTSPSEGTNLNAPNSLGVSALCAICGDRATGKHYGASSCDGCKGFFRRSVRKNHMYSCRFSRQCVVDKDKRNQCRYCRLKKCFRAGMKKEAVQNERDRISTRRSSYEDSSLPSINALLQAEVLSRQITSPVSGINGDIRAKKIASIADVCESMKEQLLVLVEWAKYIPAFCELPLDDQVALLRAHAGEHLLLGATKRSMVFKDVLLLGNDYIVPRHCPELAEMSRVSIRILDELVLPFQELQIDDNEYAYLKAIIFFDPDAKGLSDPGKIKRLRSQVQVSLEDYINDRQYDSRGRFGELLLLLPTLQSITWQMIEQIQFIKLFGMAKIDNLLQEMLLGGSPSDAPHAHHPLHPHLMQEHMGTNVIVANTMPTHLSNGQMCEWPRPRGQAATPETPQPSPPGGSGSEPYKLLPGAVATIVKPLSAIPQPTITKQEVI
Rpn11 inh = Rpn11 (PSMD14) deubiquitinase inhibitors, primary screen, biochemical, fluorescence polarization, uHTS. 26S proteasome non-ATPase regulatory subunit 14 (Homo sapiens), O00487. human 26S proteasome, Ub4-pepOG fluorescence polarization; 20S core pre-blocked with epoxomicin. calls only at 20 µM. actives 0.59% (n = 360,000);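 active means inhibition at 20 µM, scaled to each plate's controls, above about 33%, limit read from the data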
IDE cell inh = human IDE inhibitors in live cells, primary screen, fluorescence polarization, HEK cells, FAbetaB substrate. FAbetaB cleavage. actives 0.41% (n = 320,000). inhibition, % at 5.59 µM. Insulin-degrading enzyme (Homo sapiens), P14735;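 active means percent inhibition above the average of all tested compounds plus 3 SD, set per screening campaign, cut at about 16% in these data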;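 further: IDE supplied by intact live HEK cells; FP after avidin binding of uncleaved biotin substrate so inhibition keeps polarization high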
IDE cell activ = human IDE activators in live cells, primary screen, fluorescence polarization, HEK cells, FAbeta-B substrate. actives 0.073% (n = 340,000). FAbeta-B cleavage; 0% vehicle, 100% cell-free pure enzyme wells. activation, % at 5.96 µM;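 active means activation above the mean of all tested compounds plus 3 SD, set per screening campaign, cut at about 17% in these data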
TPT1 inh confirm = Candida albicans TPT1 inhibitors, confirmation, biochemical, fluorescence polarization, triplicate; shares compounds with TPT1 inhibitor; recombinant caTPT1, RNase T1 coupled; inhibition, % at 5 µM; actives 74% (n = 2,400); AID 2149, 2009;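 active means inhibition above the primary screen limit, the mean inhibition of all tested compounds plus 3 SD, cut at about 25% in these data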
RNase T1 counter = RNase T1 inhibitors, counter-screen for TPT1 inhibitor project, biochemical, fluorescence polarization; shares compounds with TPT1 inhibitor; RNase T1 cleavage, 1536-well; inhibition, % at 5 µM; actives 83% (n = 2,400);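 active means inhibition above the solvent-only control well mean plus 3 SD, limit set per screening run, cut at about 23% in these data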;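 further: inhibitors block cleavage so intact labeled substrate keeps polarization high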
Target sequence (P00651 whole entry, looked up): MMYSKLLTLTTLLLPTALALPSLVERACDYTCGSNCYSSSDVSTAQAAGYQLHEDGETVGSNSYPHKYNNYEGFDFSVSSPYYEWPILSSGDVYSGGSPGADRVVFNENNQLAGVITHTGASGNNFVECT
Each line names hits and unclear results; the compound was inactive in the other large screens (follow-up assays come after a bar, where shown). This is a sample that favours compounds with a hit; in the whole collection about 1.7% have one here.

COc1ccc(/C=C/c2cc[n+](C(=O)Cc3ccccc3)cc2)cc1	TPT1 inhibitor 26 | TPT1 inh confirm inactive | RNase T1 counter inactive
O=C(Nc1ccc(S(=O)(=O)Nc2nccs2)cc1)c1ccc(=O)[nH]c1	TPT1 inhibitor 35.6 | TPT1 inh confirm 37.4 | RNase T1 counter 50.9
COc1ccc(-c2nnc3sc(-c4ccco4)nn23)cc1OC	none
CC(=O)Nc1ccc(/C=C2/Sc3ccccc3C2=O)cc1	TPT1 inhibitor 44 | TPT1 inh confirm 43 | RNase T1 counter 51
CC(=O)c1ccc(-c2ccc(/C=C(/Sc3n[nH]c(C)n3)C(=O)O)o2)cc1	TPT1 inhibitor 77.7 (not shown: Rpn11 inh) | TPT1 inh confirm 79.1 | RNase T1 counter 91.2
O=C(/C=C/N1CCOCC1)c1cc2ccccc2o1	TPT1 inhibitor 25.5 | TPT1 inh confirm inactive | RNase T1 counter inactive
COC(=O)Cc1cc(=O)oc2cc(OC)ccc12	none
C/C(=N\Nc1ccc([N+](=O)[O-])cc1)c1ccc2c(c1)OCO2	TPT1 inhibitor 57.0 | TPT1 inh confirm 52.8 | RNase T1 counter 65.2
Cc1ccc(C(=O)N/C(=C\c2ccc(-c3ccc([N+](=O)[O-])cc3)o2)C(=O)NC2CCS(=O)(=O)C2)cc1 (configuration not stated)	TPT1 inhibitor 47 (not shown: Rpn11 inh) | TPT1 inh confirm 58 | RNase T1 counter 71
N#CC1=C(N)NC(=S)C(C(N)=O)C1c1ccc(Cl)cc1Cl (configuration not stated)	none
Cc1cccc(NS(=O)(=O)c2cc(C(=O)N3CCN(C)CC3)ccc2C)c1	none
Cc1cccc(-n2c(N)c(-c3nc4ccccc4n3C)c3nc4ccccc4nc32)c1	TPT1 inhibitor 26 | TPT1 inh confirm 25 | RNase T1 counter 36
CCOC(=O)c1c(-c2ccccc2)csc1/N=C/C1C(=O)CCCC1=O	TPT1 inhibitor 114 | TPT1 inh confirm inactive | RNase T1 counter 33
COCC(C)NC(=O)c1cc(-c2ccc(OC)c(OC)c2)on1 (configuration not stated)	none
CNC(=O)c1[nH]cnc1C(=O)Nc1ccccn1	TPT1 inhibitor 93.6 | TPT1 inh confirm inactive | RNase T1 counter inactive
CC(=O)N(\C=C/C=C/C=C1\Sc2ccccc2C1=O)c1ccccc1	TPT1 inhibitor 58, HNF4A DNA FP 49 | TPT1 inh confirm 84 | RNase T1 counter 94
CCN(CC)S(=O)(=O)c1cccc(NC(=O)COC(=O)c2cc(=O)c3ccccc3o2)c1	none
Cc1ccc(NC(=O)CN(CCc2ccccc2)S(C)(=O)=O)cc1	none (no result: TPT1 inhibitor, IDE cell inh)
O=C(Cc1ccc(Cl)c(Cl)c1)Nc1cccc(S(=O)(=O)N2CCOCC2)c1	TPT1 inhibitor 61.8 | TPT1 inh confirm inactive | RNase T1 counter inactive
CC(C)(C)C(=O)Nc1ccc(C(=O)N/N=C/c2ccccc2OC(=O)c2ccccc2)cc1	none
CN(C)c1ccc(/C=C(\NC(=O)c2ccccc2)C(=O)N/N=C/c2ccc(C(=O)O)cc2)cc1	TPT1 inhibitor 33.3 | TPT1 inh confirm inactive | RNase T1 counter 29.4
CN(C)c1ccc(/C=C(\NC(=O)c2ccccc2)C(=O)NCc2cccnc2)cc1	TPT1 inhibitor 50.6 | TPT1 inh confirm 68.0 | RNase T1 counter 83.7
CCc1cccc(OCCCn2ccnc2)c1	TPT1 inhibitor 36 | TPT1 inh confirm inactive | RNase T1 counter inactive
CC(C)C(C(=O)O)N1C(=O)/C(=C/c2cccn2C)SC1=S (configuration not stated)	CSN inh 66, TPT1 inhibitor 106, HNF4A DNA FP 88 (not shown: Rpn11 inh) | TPT1 inh confirm 125 | RNase T1 counter 134
O=C(CCNC(=O)c1ccc([N+](=O)[O-])cc1)Nc1ccc(N2CCOCC2)cc1N1CCOCC1	none
CC(=O)c1cccc(NS(=O)(=O)c2ccc(-c3cnc(C4CC4)o3)cc2)c1	TPT1 inhibitor 28.3 | TPT1 inh confirm inactive | RNase T1 counter inactive
C[C@]12CS(=O)(=O)C[C@H]1SC(=S)N2c1ccccc1	none
N#Cc1c(N)n(-c2cccc(C(=O)O)c2)c2nc3ccccc3nc12	TPT1 inhibitor 35.9 (not shown: Rpn11 inh) | TPT1 inh confirm 39.6 | RNase T1 counter 49.4
CCCc1cc(=O)oc2c3c(cc(OCC(=O)NCc4ccccn4)c12)OC(C)(C)CC3	none
CC(C)C(C(=O)O)N1C(=O)/C(=C/C=C/c2ccco2)SC1=S (configuration not stated)	TPT1 inhibitor 83 (not shown: Rpn11 inh) | TPT1 inh confirm 88 | RNase T1 counter 64
COc1ccccc1CNC(=O)CSc1n[nH]c(N)n1	none
O=C(c1ccc(Br)cc1)N(c1ccccn1)C1CCCCC1	none
COc1cc([N+](=O)[O-])ccc1NC(=O)NN1CCN(C)CC1	none
COc1cccc(OCCCn2ccnc2)c1	none
O=C(Nc1cc(F)cc(F)c1)c1ccc(NCCc2ccccc2)c([N+](=O)[O-])c1	TPT1 inhibitor 67 (not shown: Rpn11 inh) | TPT1 inh confirm 92 | RNase T1 counter 102
CCn1c(CSCc2ccc(F)cc2)nnc1SCC(=O)N1CCN(c2ccccc2)CC1	none
Cn1c(-c2c(N)n(-c3ccccc3)c3nc4ccccc4nc23)nc2ccccc21	TPT1 inhibitor 40 | TPT1 inh confirm 43 | RNase T1 counter 52
Cc1ccc(NC(=O)CSc2nc(=O)n(CCCN3CCOCC3)c3c2CCCC3)c(C)c1	TPT1 inhibitor 66 | TPT1 inh confirm inactive | RNase T1 counter inactive
O=C(COC(=O)CNC(=O)c1ccc(Cl)c([N+](=O)[O-])c1)NNC(=O)c1ccccc1F	none (no result: TPT1 inhibitor)
CCOC(=O)c1sc(/N=C/c2c(C)[nH]n(-c3ccccc3)c2=O)c(C#N)c1C	TPT1 inhibitor 30 (no result: CSN inh, HNF4A DNA FP, Rpn11 inh, IDE cell activ) | TPT1 inh confirm 120 | RNase T1 counter 124
CCCC(C(=O)O)N1C(=O)/C(=C/c2cccn2C)SC1=S (configuration not stated)	CSN inh 89, TPT1 inhibitor 107 (not shown: Rpn11 inh) | TPT1 inh confirm 121 | RNase T1 counter 127
O=S(=O)(Cc1ccccc1)N1CCN(C2Cc3ccccc3C2)CC1	none
Cc1ccc(NC(=S)NC(=O)Cc2ccccc2)c(O)c1	none (no result: TPT1 inhibitor, IDE cell inh)
Clc1ccc(C2=Nn3c(nnc3-c3cccnc3)SC2)s1	none
Cc1ccc2c(c1)N(CC(=O)NCC1CCCO1)C(=O)C(C)O2 (configuration not stated)	none
Cc1ccc(C(=O)N/C(=C/c2ccc(-c3ccc([N+](=O)[O-])cc3)o2)C(=O)NCCCN(C)C)cc1	TPT1 inhibitor 26 | TPT1 inh confirm 24 | RNase T1 counter 33

Compound activity: PubChem BioAssay, several laboratories
